Furin inhibitor: human furin inhibitors, primary screen, biochemical, fluorescence intensity | P09958 | purified furin, fluorogenic substrate cleavage | inhibition, % at 20 µM or 30 µM | actives 0.061% (n = 220,000) | AID 463115, 2010; in the data active = inhibition above about 25%
thrombin 1536: human alpha-thrombin inhibitors, primary screen, counter-screen for coagulation protease inhibitor project, biochemical, 1536-well, fluorogenic AMC substrate. Boc-VPR-AMC fluorogenic substrate cleavage. inhibition, % at 5 µM. actives 0.26% (n = 220,000). Prothrombin (Homo sapiens), P00734;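 active = inhibition at or above 40%; inactive = inhibition below 40%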;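 also: 0% = enzyme with no compound and 100% = wells without enzyme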
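Material: human alpha-thrombin protein; Also added: Boc-VPR-AMC substrate, 15 µM final; Timing: enzyme reaction carried out at room temperature; Signal: fluorescence, ex 355 nm, em 460 nm; Measure: % inhibition of thrombin; Controls: enzyme without compound as high, wells lacking enzyme as low.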
PERK inh: block of dimerizer-induced PERK translation repression, primary screen, PERK inhibitor project, CHO PERK-DD cells, SEAP luminescence, HTS; AID 1416, 2008; inhibition, % at 5.6 µM; actives 0.17% (n = 220,000); Eukaryotic translation initiation factor 2-alpha kinase 3 (Homo sapiens), Q9NZJ5; CHO PERK-DD fusion, SEAP luminescence translation reporter;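 active = inhibition above the mean inhibition of all tested compounds plus 3 SD, set separately per screening campaign, cut at about 2.9% in these data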;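 also: PERK kinase domain activated by AP20187 dimerizer at 100 nM; 0% = DMSO with dimerizer and 100% = rapamycin at 8.4 µM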
FXIIa inh: human FXIIa protease inhibitors, primary screen, biochemical, 1536-well; purified FXIIa, Boc-QGR-AMC fluorogenic substrate, 2 h; AID 800, 2007; inhibition, % at 5 µM; actives 0.3% (n = 220,000); Coagulation factor XII (Homo sapiens), P00748; in the data active = inhibition above about 40%;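 also: 0% = enzyme with no compound and 100% = blank without enzyme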
Target sequence (P00748 20-372 limits assumed): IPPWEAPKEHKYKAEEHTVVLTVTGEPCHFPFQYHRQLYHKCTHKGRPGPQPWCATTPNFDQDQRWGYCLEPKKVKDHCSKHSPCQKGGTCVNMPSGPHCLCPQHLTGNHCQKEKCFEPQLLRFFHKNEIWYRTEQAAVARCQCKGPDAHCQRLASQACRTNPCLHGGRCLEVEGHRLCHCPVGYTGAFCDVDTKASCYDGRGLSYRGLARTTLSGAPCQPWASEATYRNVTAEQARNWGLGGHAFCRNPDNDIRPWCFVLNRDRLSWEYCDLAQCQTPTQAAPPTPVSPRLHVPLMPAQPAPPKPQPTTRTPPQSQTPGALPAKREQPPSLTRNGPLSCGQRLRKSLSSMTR
Target sequence (P00748 373-615 limits assumed): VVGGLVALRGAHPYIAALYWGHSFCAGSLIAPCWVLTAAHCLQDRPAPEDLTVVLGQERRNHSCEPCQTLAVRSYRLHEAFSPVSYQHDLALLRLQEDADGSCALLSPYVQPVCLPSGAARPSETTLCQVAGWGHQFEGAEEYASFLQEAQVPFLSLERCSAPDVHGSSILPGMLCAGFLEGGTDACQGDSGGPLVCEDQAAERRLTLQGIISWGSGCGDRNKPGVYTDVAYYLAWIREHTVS
FXIa inh: human FXIa protease inhibitors, primary screen, biochemical, 1536-well | Coagulation factor XI (Homo sapiens), P03951 | purified FXIa, Boc-Glu-Ala-Arg-AMC fluorogenic substrate | inhibition, % at 5 µM | actives 0.14% (n = 220,000);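 active = inhibition of at least 40%; inactive = inhibition below 40%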;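 also: fluorescence of freed AMC excited at 355 nm; 0% = enzyme without compound and 100% = no enzyme blank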
KLK5 inh: human KLK5 protease inhibitors, primary screen, biochemical, 1536-well. AID 873, 2007. recombinant hK5, fluorogenic AMC substrate cleavage. inhibition, % at 5 µM. Kallikrein-5 (Homo sapiens), Q9Y337. actives 0.59% (n = 210,000);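 active = inhibition of 40% or more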;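 also: 0% = enzyme controls without compound and 100% = no-enzyme blanks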
Active calls of the source: *. Sampled rows, rich in hits. Any-hit rate of the full collection: about 1.2%.

Results for NC(=O)N/N=C/C=C/c1ccccc1 ?
Furin inhibitor: -3; thrombin 1536: 42*; PERK inh: 0; FXIIa inh: 13; FXIa inh: 16; KLK5 inh: 17

What do the screens show for `CCOC(=O)CNC(=O)Cn1cnc2c(nnn2-c2ccc(F)cc2)c1=O`?
Furin inhibitor: -22; thrombin 1536: 22; PERK inh: 0; FXIIa inh: 32; FXIa inh: 12; KLK5 inh: 45*

What do the screens show for `CCN(CC)CCCN1C(=O)CSC1c1ccc([N+](=O)[O-])cc1` (stereo not given)?
Furin inhibitor: -5; thrombin 1536: -6; PERK inh: 1; FXIIa inh: 4; FXIa inh: -4; KLK5 inh: 0

How did O=C(CO/N=C/c1ccccc1O)N1CCc2ccccc21 do in these assays?
Furin inhibitor: -2; thrombin 1536: 25; PERK inh: 0; FXIIa inh: 4; FXIa inh: 5; KLK5 inh: 45*

How did C=CCNC(=O)Nc1ccc(F)cc1F do in these assays?
Furin inhibitor: -24; thrombin 1536: -4; PERK inh: 3.4*; FXIIa inh: 5; FXIa inh: 9; KLK5 inh: 4

How did Cc1csc2c(=O)sc(NC(=O)c3ccc(F)cc3)nc12 do in these assays?
Furin inhibitor: -28; thrombin 1536: -5; PERK inh: 5.2*; FXIIa inh: 4; FXIa inh: 1; KLK5 inh: 3

How did Nc1nc(-c2cc(Cl)cc(Cl)c2OC(F)F)cs1 do in these assays?
Furin inhibitor: -15; thrombin 1536: 13; PERK inh: -1; FXIIa inh: 15; FXIa inh: 6; KLK5 inh: 8

Results for FC(F)(F)c1cnc(Oc2ccccc2-c2nnco2)c(Cl)c1 ?
Furin inhibitor: -10; thrombin 1536: 5; PERK inh: -1; FXIIa inh: 19; FXIa inh: 7; KLK5 inh: 1

Results for Cn1c(SCC(=O)N2c3ccccc3CCc3ccccc32)nnc1-c1cc2ccccc2cc1O ?
Furin inhibitor: -2; thrombin 1536: 101*; PERK inh: -2; FXIIa inh: 14; FXIa inh: 7; KLK5 inh: 30

How did O=C(CCc1ccc(S(=O)(=O)N2CCCCC2)cc1)c1nnc(-c2ccccc2)o1 do in these assays?
Furin inhibitor: -17; thrombin 1536: -3; PERK inh: 0; FXIIa inh: 6; FXIa inh: -15; KLK5 inh: -23

Results for O=C(Nc1c2c(nn1-c1ccc(F)cc1)CS(=O)C2)c1ccc(S(=O)(=O)N2CCOCC2)cc1 (stereo not given) ?
Furin inhibitor: -28; thrombin 1536: -8; PERK inh: 0; FXIIa inh: 7; FXIa inh: -3; KLK5 inh: -9

Results for Cc1cc(N/N=C/c2ccccc2Br)nc2ccccc12 ?
Furin inhibitor: -16; thrombin 1536: 19; PERK inh: 0; FXIIa inh: 32; FXIa inh: 18; KLK5 inh: 42*

Results for O=C(O)c1ccc(S(=O)(=O)c2ccc(Sc3ccc(C(=O)O)c(C(=O)O)c3)cc2)cc1 ?
Furin inhibitor: -26; thrombin 1536: 3; PERK inh: 0; FXIIa inh: 6; FXIa inh: 2; KLK5 inh: -1

What do the screens show for `CN(C)S(=O)(=O)Oc1ccsc1C(=O)Nc1ccc(Cl)c(Cl)c1`?
Furin inhibitor: -16; thrombin 1536: -2; PERK inh: 0; FXIIa inh: 42*; FXIa inh: 13; KLK5 inh: 3

How did CCOC(=O)CN(C(=O)CSc1nnc(COc2ccc(OC)cc2)n1CC)c1ccccc1 do in these assays?
Furin inhibitor: -11; thrombin 1536: 1; PERK inh: 0; FXIIa inh: 10; FXIa inh: 1; KLK5 inh: -1

What do the screens show for `COc1cccc(C(=O)Nc2nc(SCc3ccc(Cl)cc3)n[nH]2)c1`?
Furin inhibitor: -20; thrombin 1536: 51*; PERK inh: 1; FXIIa inh: 34; FXIa inh: 8; KLK5 inh: 29

What do the screens show for `CCCN1C=CC(=CC=C(C#N)C#N)C=C1`?
Furin inhibitor: -6; thrombin 1536: 4; PERK inh: 0; FXIIa inh: 22; FXIa inh: 20; KLK5 inh: 67*

What do the screens show for `Cc1ccn2c(C=O)c(-c3ccc(F)cc3)c(C=O)c2c1`?
Furin inhibitor: -6; thrombin 1536: -4; PERK inh: 1; FXIIa inh: 8; FXIa inh: 2

Results for Cc1cc(C(=O)Nc2ccc(N3CCOCC3)cc2)c2ccccc2n1 ?
Furin inhibitor: -17; thrombin 1536: 0; PERK inh: -1; FXIIa inh: 44*; FXIa inh: 11; KLK5 inh: 1

What do the screens show for `CCCCNC(=O)N(O)C1N(/N=C/c2cccs2)C(=S)SC1(C)C` (stereo not given)?
Furin inhibitor: 1; thrombin 1536: -6; PERK inh: 0; FXIIa inh: 0; FXIa inh: -6; KLK5 inh: -7

What do the screens show for `CCCCS(=O)(=O)c1sc2nc3c(cc2c1N)CCCC3`?
Furin inhibitor: -29; thrombin 1536: 14; PERK inh: -1; FXIIa inh: 16; FXIa inh: 3; KLK5 inh: 42*

What do the screens show for `O=[N+]([O-])c1cccc(-c2cc3cccc[n+]3cc2-c2cccc([N+](=O)[O-])c2)c1`?
Furin inhibitor: -9; thrombin 1536: 32; PERK inh: -1; FXIIa inh: 15; FXIa inh: 9; KLK5 inh: 46*

What do the screens show for `CCOc1cc(S(=O)(=O)N2CCCCC2)ccc1Cl`?
Furin inhibitor: -18; thrombin 1536: 104*; PERK inh: 0; FXIIa inh: 18; FXIa inh: 5; KLK5 inh: 60*

What do the screens show for `COc1ccc(N(CC(=O)NCCC2=CCCCC2)S(=O)(=O)c2c(C)[nH]c(=O)[nH]c2=O)cc1`?
Furin inhibitor: 4; thrombin 1536: 13; PERK inh: -2; FXIIa inh: 10; FXIa inh: 5; KLK5 inh: 39

Results for COc1ccccc1NC(=O)Nc1cc(F)ccc1F ?
Furin inhibitor: -25; thrombin 1536: 2; PERK inh: 1; FXIIa inh: 7; FXIa inh: -2; KLK5 inh: 2

What do the screens show for `Cc1cccc(NC(=S)N(CCN2CCOCC2)Cc2ccccc2F)c1`?
Furin inhibitor: -27; thrombin 1536: -8; PERK inh: 0; FXIIa inh: -8; FXIa inh: -2; KLK5 inh: -5

High-throughput results as filed in PubChem.
